# Results gathered from unrelated publications.
# Each line is one published result; the experiments were not run side by side.
# Read-out: metabolic stability
# Medium: liver microsomes
SMILES,test system,conditions,microsomal CLint [µL/min/mg]
CCOC(=O)C1=C(C)N/C(=C/c2cc(CC)n(-c3ccccc3C(F)(F)F)c2CC)C1=O,mouse,1 µM,143
N#CC1CCCN(c2nc(-c3ccccn3)nc3ccccc23)C1 (stereo not shown),mouse,,93
Cc1cc(Nc2ccc(C(F)(F)F)cc2)n2nc(C(F)(F)F)nc2n1,mouse,"1 µM, pH 7.4",< 10
FC(F)(F)c1ccccc1-c1nc(N2CCC(c3ccccn3)C2)c2ccccc2n1 (stereo not shown),mouse,,688
O=C(Nc1ccc2c(c1)B(O)OC2)Nc1ccc(F)c(C(F)(F)F)c1,mouse,,34
CCOC(=O)c1c(-c2cccc(Cl)c2)[nH]c2cc(OC)ccc2c1=O,female CD-1 mouse,"19.8 µM, pH 7.4",> 15
Cc1cc(Nc2ccc(S(F)(F)(F)(F)F)cc2)n2nc(C(C)(F)F)nc2n1,mouse,"1 µM, pH 7.4",< 10
Cc1cc(Nc2ccc(S(F)(F)(F)(F)F)cc2)n2ccnc2n1,mouse,,30
c1ccc(CCNc2nc(-c3ccccn3)nc3ccccc23)nc1,mouse,,336
CCOc1ccc2ccc(=O)oc2c1,mouse,"1 µM, pH 7.4",522
CCOC(=O)c1c(-c2cccc(Oc3ccccc3)c2)[nH]c2cc(OC)ccc2c1=O,female CD-1 mouse,"19.8 µM, pH 7.4",> 15
COc1ccc(Nc2nc(-c3ccccn3)nc3ccccc23)cc1,mouse,,158
O=C(C1CCSCC1)N1CC(=O)N2CCc3ccccc3[C@@H]2C1,mouse,"0.1 µM, pH 7.4",324
CC1=C(C(N)=O)C(=O)/C(=C\c2cc(C)n(-c3ccccc3C(F)(F)F)c2C)N1,mouse,1 µM,93
Cc1cccc(N2CCN(c3nc(-c4ccccn4)nc4ccccc34)CC2)n1,mouse,,513
Cc1cc(NC(=O)Nc2ccc3c(c2)OC(F)(F)O3)cc(C(F)(F)F)n1,mouse,,36
COc1cc2[nH]c(-c3cccc(Oc4ccccc4)c3)c(C(=O)OCCCN3CCOCC3)c(=O)c2cc1F,female CD-1 mouse,"19.8 µM, pH 7.4",> 15
c1ccc(C2CCN(c3nc(-c4ccco4)nc4ccccc34)C2)nc1 (stereo not shown),mouse,,539
CCC(F)(F)c1nc2nc(C)cc(Nc3ccc(C(F)(F)F)cc3)n2n1,mouse,"1 µM, pH 7.4",< 10
